Hits are enriched below; roughly 1.9% of the tested compounds scored in any of these assays.
procasp7 counter: procaspase-7 activators, primary screen, counter-screen for procaspase-3 activator project, biochemical, absorbance, HTS, human | Caspase-7 (Homo sapiens), P55210 | recombinant procaspase-7, Ac-DEVD-pNA absorbance 405 nm; D23A/D198A/D206A triple mutant, cannot self-cleave; scale: DMSO 0, 5 µM enzyme 100 | activation, % at 8.5 µM | 330,000 tested, 0.093% active | AID 463210, 2010;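 active = percent activation above the screen-wide mean plus 3 SD, cut at about 25% in these data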
Target sequence (P55210 whole entry D23A/D198A/D206A): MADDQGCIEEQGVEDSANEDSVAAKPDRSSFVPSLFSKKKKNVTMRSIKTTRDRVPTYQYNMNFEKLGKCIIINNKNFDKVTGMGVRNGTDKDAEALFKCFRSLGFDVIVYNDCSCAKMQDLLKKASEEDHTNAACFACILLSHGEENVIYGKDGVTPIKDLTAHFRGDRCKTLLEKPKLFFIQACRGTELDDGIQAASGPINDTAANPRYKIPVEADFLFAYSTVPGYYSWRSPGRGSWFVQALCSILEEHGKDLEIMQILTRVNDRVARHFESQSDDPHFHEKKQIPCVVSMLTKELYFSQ
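buffer or medium = Zinc-free HEPES/NaCl buffer, pH 7.4 | material = Procaspase-7 triple mutant (PC-7 D3A) | input = 2 µM procaspase-7 mutant as dispensed | signal = Epi-absorbance of released pNA at 405 nm, two timepoints | timing = 1 h preincubation, 2 h reaction | replicates = singlicate compound testing | evaluation = % activation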
procasp3 activ: activators of human procaspase-3 D3A mutant, primary screen, biochemical, absorbance, PC-3 D3A mutant, single concentration. Caspase-3 (Homo sapiens), P42574. recombinant procaspase-3 D3A, Ac-DEVD-pNA absorbance 405 nm. activation, % at 8.5 µM. 330,000 tested, 0.11% active;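 active = activation above the mean of all tested compounds plus 3 SD, cut at about 21% in these data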;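 note: 0% = DMSO alone and 100% = DMSO wells spiked with extra 5 µM PC-3 D3A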
Target sequence (P42574 whole entry D9A/D28A/D175A): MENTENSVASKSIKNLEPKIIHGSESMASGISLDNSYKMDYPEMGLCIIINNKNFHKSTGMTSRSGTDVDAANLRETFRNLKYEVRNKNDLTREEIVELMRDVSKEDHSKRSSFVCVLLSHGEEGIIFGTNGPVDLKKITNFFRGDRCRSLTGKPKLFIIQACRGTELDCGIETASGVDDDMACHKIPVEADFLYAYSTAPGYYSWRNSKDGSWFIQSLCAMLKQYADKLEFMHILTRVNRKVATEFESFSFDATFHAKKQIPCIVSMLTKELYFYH
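Technique: 405 nm absorbance of p-nitroaniline, reads at 0 and 120 min; Test system: Procaspase-3 D3A mutant; Incubation: 1 h enzyme-compound preincubation, then 2 h substrate reaction, 25 °C; Repeats: singlicate, each compound tested once; Benchmarks: low control DMSO wells, high control DMSO plus 5 µM PC-3 D3A.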
Arrestin-AP2 inh: inhibitors of beta-arrestin/AP2 binding, primary screen, biochemical, GPCR trafficking, flow cytometry. beta-arrestin 1 C-terminal peptide binding to AP2 beta2-adaptin appendage (human). FITC-arrestin peptide / GST-AP2 beads; AP2 beta2 appendage carries R879A mutation. inhibition, % at 10 µM. 340,000 tested, 0.31% active;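 active = inhibition above a set limit, near 3 SD of compounds lacking own fluorescence, cut at about 54% in these data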;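 note: plate controls were DMSO wells for no effect and 5 µM unlabelled arrestin peptide for full effect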
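System: GST-AP2 R879A glutathione beads | Also added: FITC-arrestin peptide, 50 nM | Times: 12 min plus 1 h, RT | Signal: Bead flow cytometry, FITC channel | Buffer or medium: PBS with 0.05% Tween 20 and 0.1% BSA | Read-out basis: Percent drop in bead-associated FITC signal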
HGIII-sPLA2 inh: human group III sPLA2 inhibitors, primary screen, biochemical, QFRET, BODIPY PC-A2 liposome substrate. Group 3 secretory phospholipase A2 (Homo sapiens), Q9NZ20. QFRET BODIPY PC-A2 liposome hydrolysis, fluorescence. inhibition, % at 12.2 µM. 370,000 tested, 0.56% active;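 active = inhibition above mean plus 3 SD of compounds lying within the high and low control bounds, cut at about 19% in these data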;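 note: 0% = median of test compound wells and 100% = no enzyme DMSO wells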
PLCg1 inh: PLC-gamma1 enzyme inhibitors, primary screen, biochemical, fluorescence, purified enzyme | 1-phosphatidylinositol 4,5-bisphosphate phosphodiesterase gamma-1 (Homo sapiens), P19174 | fluorogenic substrate | inhibition, % at 12.2 µM | 370,000 tested, 0.84% active | AID 720700, 2013; in the data active = inhibition above about 9.5%
PLC-beta3 inh: human PLC-beta3 inhibitors, primary screen, biochemical, fluorescence; 1-phosphatidylinositol 4,5-bisphosphate phosphodiesterase beta-3 (Homo sapiens), Q01970; Purified PLC-beta3, fluorogenic substrate; inhibition, % at 12.2 µM; 370,000 tested, 0.18% active; in the data active = inhibition above about 11%;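 note: 0% = median of compound wells on plate and 100% = full blocker control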
Active calls of the source: *; i = inactive; x = not tested or not shown.

SMILES | procasp7 counter | procasp3 activ | Arrestin-AP2 inh | HGIII-sPLA2 inh | PLCg1 inh | PLC-beta3 inh
Cc1ccc(OCCn2cc(/C(N)=N/O)c3ccccc32)cc1C | 3 | -4 | 14 | -33 | 3 | -2
CCCOc1ccc(C(=O)NNC(=S)NC(=O)c2cccs2)cc1 | -13 | -5 | -4 | 32* | -2 | -15
CCOC(=O)[C@]12CCCC3=C1N(CCC3)C(=O)[C@@H](CC(=O)NCCCCc1ccccc1)C2 | x | x | x | -7 | 0 | 0
O=c1oc2ccccc2c2oc3cc(O)c(O)cc3c12 | -4 | -16 | 8 | 22* | i | i
O=C(CSc1nnc(-c2ccncc2)n1-c1ccc(Br)cc1)c1ccccc1 | x | x | x | -30 | 1 | 0
CC1CN(S(=O)(=O)c2ccc(Cl)c(C(F)(F)F)c2)CC(C)O1 (stereo not drawn) | -4 | -2 | 70* | 4 | -4 | 3
COC(=O)[C@@H]1C[C@@H](c2ccccc2)[C@H](C)C1(C)C | -6 | -6 | -3 | 14 | 9.7* | 6
COc1cc(-n2c(=O)c3ccccc3n(Cc3cccc(C)c3)c2=O)cc(OC)c1OC | -2 | 2 | 8 | 3 | -1 | -6
O=S(=O)(NC1CC1)c1ccc(Br)cc1N1CCC[C@H]1CO | x | x | -12 | -1 | 2 | -1
C[C@H](O)[C@@H]1CN2CCc3c([nH]c4c(-c5ccc6c(c5)OCO6)cccc34)[C@@H]2C[C@@H]1N(C)C(=O)NC1CCCCC1 | x | x | x | -9 | -19 | -25
Cc1oc2ccc(OC(C(=O)O)c3ccccc3)cc2c1C(=O)O (stereo not drawn) | 5 | 1 | 0 | 0 | 9.9* | 6
O=C(CN(CCc1ccccc1)S(=O)(=O)c1ccccc1)N1CCOCC1 | x | x | x | -1 | 0 | 3
CCC(CC)C(=O)Nc1c(C)n(C)n(-c2ccccc2)c1=O | 18 | 4 | 13 | 7 | 1 | -2
COc1ccc(/C=C/C(=O)NC2=NCCS2)c(OC)c1 | x | x | x | 3 | -43 | -52
C[C@@H](C(=O)NCCCCCC(=O)O)n1nnc2ccccc2c1=O | -3 | 6 | 24 | -1 | 0 | -2
COC(=O)C1CN(Cc2ccc(OC)cc2)CCS(=O)(=O)N1Cc1cn(Cc2ccc(F)cc2)nn1 (stereo not drawn) | x | x | x | 0 | -1 | -1
Fc1ccccc1-c1ccc(/C=N/Nc2nc3ccccc3[nH]2)o1 | -16 | -1 | 0 | 30* | -431 | i
CC(C)NC(=O)OC[C@H]1O[C@H](C#Cc2ccc(C(C)(C)C)cc2)C=C[C@H]1O | x | x | x | 16 | -1 | -1
CC(Sc1nnc(-c2ccccc2)c(-c2ccccc2)n1)C(=O)NCC1CCCO1 (stereo not drawn) | 7 | -3 | 2 | 4 | 12* | -1
O=C(O)CCCCCn1c(SCC(=O)c2ccc(O)c(O)c2)nc2ccsc2c1=O | 4 | 2 | 1 | -12 | 11* | 3
O=C(O)c1ccc2c(c1)C(=O)N(CCC1=CCCCC1)C2=O | 3 | -3 | 1 | 2 | 13* | -1
O=C(NC(=S)NC1CCS(=O)(=O)C1)c1ccccc1 (stereo not drawn) | 0 | 4 | -9 | 10 | 1 | -9
CN(C)S(=O)(=O)c1cccc(-c2nnc(SCCNCCO)n2-c2ccc(F)cc2)c1 | 0 | 4 | -19 | 0 | 14* | 14*
CC[C@H]1C=C[C@@H](C(C(=O)OC)C(=O)OC)CN1C(C)=O | x | x | -2 | -1 | 25* | 4
COc1ccc(C(=O)N2CCCC2)cc1S(=O)(=O)N1CCC(C)CC1 | 8 | 3 | 28 | -6 | 3 | 11*
SMILES | procasp7 counter | procasp3 activ | Arrestin-AP2 inh | HGIII-sPLA2 inh | PLCg1 inh | PLC-beta3 inh
CN1C(=O)C[C@@](C#N)(C(=O)N2CCCC2)[C@H]1c1ccccc1 | x | x | x | -1 | 0 | -1
O=C1C=CC(=O)C(CNc2ccc(C(=O)OCc3ccccc3)cc2)=C1 | x | x | 14 | 26* | -10 | -15
O=C1C=CC(=O)N1c1ccc(OC(F)F)cc1 | -29 | -35 | -2 | 20* | 7 | -10
CCC[C@@H](CN1CCC[C@H]1CN1C(N)=NC[C@H]1CC(C)C)N1C[C@@H](Cc2ccccc2)N(CCc2ccc(Cl)c(Cl)c2)C1=N | 11 | 10 | 22 | 3 | 6 | 12*
NC(=O)c1ccccc1NCC(=O)c1ccc(F)cc1 | -2 | 0 | 8 | 21* | -112 | -169
COc1ccc2c(c1)OC[C@H]1[C@H]2N2C(=O)c3ccc(C)cc3NC(=O)[C@@]2(C)[C@H]1c1ccccc1 | -2 | 5 | -1 | 40* | 0 | 0
COc1ccc([C@H]2CC(=O)C=C(c3cc(Cl)ccc3C)C2)cc1 | 8 | -4 | 7 | -1 | -5 | -3
CC(C)c1ccc(NCCC(=O)c2cccs2)cc1 | -2 | -9 | 2 | 27* | 0 | -6
COc1ccc(N2C(=O)C(CC(=O)Nc3ccc(F)cc3)N(CCc3ccc(OC)c(OC)c3)C2=O)cc1 (stereo not drawn) | -12 | 4 | 8 | -29 | -1 | 1
COc1ccc(CNC(=O)c2ccncc2)cc1 | -8 | 4 | -4 | 12 | 1 | -11
O=C(N=C1N=C2C=CC(Br)=CN2Cc2ccccc21)c1ccc([N+](=O)[O-])cc1[N+](=O)[O-] | -6 | 5 | -1 | 10 | 13* | 11*
O=C(Nc1ccc(F)cc1)OC1CC2CC1[C@H]1CCCCN1C2 (stereo partly drawn) | x | x | x | -3 | -3 | -5
COc1ccccc1-n1c(-c2ccco2)n[nH]c1=S | -4 | 0 | -9 | 7 | 1 | -7
C=CCN1C(=O)[C@@H](CC(=O)NCCCC)[C@]2(C(=O)OC)CCCCC=C12 | x | x | x | -2 | 2 | -2
CCN(CC)C(=O)c1ncn2c1C(=O)N[C@@H](C)C2 | x | x | x | 16 | -1 | 1
CCOc1ccc(C2CC(c3ccc(CC)cc3)n3nc(N)nc3N2)cc1 (stereo not drawn) | 0 | -8 | 12 | 16 | -15 | -35

Source: PubChem BioAssay (several laboratories)
